Activity calls are given as the source filed them. The calls are words filed in the database; no cut-off is given here.
Assays:
Format in all cases: functional
NCI/ADR-RES = assay: Growth inhibition of human NCI/ADR-RES cells at 10 uM after 48 hrs by coulter counter method; conditions: read-out: GI
How it was run: (§1)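 NCI 60-cell-line panel, single dose. Compound dissolved first in DMSO, then diluted in phosphate-buffered saline so that every final dilution held under 1% DMSO. Duplicate wells received cells at 6 × 10⁴ cells/ml. Controls held PBS/DMSO at the same dilution. Plates were incubated 48 h at 37 °C under 5% CO₂. Cells were then diluted 10-fold in saline and counted on a Coulter counter, with counts corrected for the dilution. Results are given as percent growth inhibition.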

[1] = Growth inhibition of human prostate cancer cells after 48 hrs by coulter counter method; conditions: Cancer cell lines
How it was run: (§2)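 NCI 60-line panel cells. Compound is dissolved in DMSO and diluted in phosphate-buffered saline, with final DMSO below 1%. It is added in duplicate wells to cultures at 6 × 10⁴ cells/ml and held at 37 °C, 5% CO₂, humidified, for 48 h. Cells are diluted 10-fold in saline, counted by Coulter counter and dilution-corrected. Vehicle controls contain PBS plus DMSO.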

HCT-116 = assay: Growth inhibition of human HCT116 cells at 10 uM after 48 hrs by coulter counter method; conditions: HCT-116, 48 h, read-out: GI; how it was run: as §1
SK-MEL-2 = assay: Growth inhibition of human SK-MEL-2 cells at 10 uM after 48 hrs by coulter counter method; conditions: SK-MEL-2, 48 h, read-out: GI; how it was run: as §1
OVCAR-8 = assay: Growth inhibition of human OVCAR8 cells at 10 uM after 48 hrs by coulter counter method; conditions: OVCAR-8, 48 h, read-out: GI; how it was run: as §1
SR = assay: Growth inhibition of human SR cells at 10 uM after 48 hrs by coulter counter method; conditions: read-out: GI; how it was run: as §1
SF-295 = assay: Growth inhibition of human SF295 cells at 10 uM after 48 hrs by coulter counter method; conditions: SF-295, 48 h, read-out: GI; how it was run: as §1
T47D = assay: Growth inhibition of human T47D cells at 10 uM after 48 hrs by coulter counter method; conditions: read-out: GI; how it was run: as §1
NSCLC = assay: Growth inhibition of human NSCLC cells after 48 hrs by coulter counter method; how it was run: as §2
MOLT-4 = assay: Growth inhibition of human MOLT4 cells at 10 uM after 48 hrs by coulter counter method; conditions: MOLT-4, 48 h, read-out: GI; how it was run: as §1
CAKI-1 = assay: Growth inhibition of human Caki1 cells at 10 uM after 48 hrs by coulter counter method; how it was run: as §1
SNB-19 = assay: Growth inhibition of human SNB19 cells at 10 uM after 48 hrs by coulter counter method; conditions: SNB-19, 48 h, read-out: GI; how it was run: as §1
NCI-H23 = assay: Growth inhibition of human NCI-H23 cells at 10 uM after 48 hrs by coulter counter method; conditions: NCI-H23, 48 h, read-out: GI; how it was run: as §1
MCF7 = assay: Growth inhibition of human MCF7 cells at 10 uM after 48 hrs by coulter counter method; conditions: MCF7, 48 h, read-out: GI; how it was run: as §1
LOX IMVI = assay: Growth inhibition of human LOXIMVI cells at 10 uM after 48 hrs by coulter counter method; how it was run: as §1
Malme-3M = assay: Growth inhibition of human MALME-3M cells at 10 uM after 48 hrs by coulter counter method; how it was run: as §1
ACHN = assay: Growth inhibition of human ACHN cells at 10 uM after 48 hrs by coulter counter method; conditions: read-out: GI; how it was run: as §1
IGROV-1 = assay: Growth inhibition of human IGROV1 cells at 10 uM after 48 hrs by coulter counter method; how it was run: as §1
[2] = Growth inhibition of human CNS cancer cells after 48 hrs by coulter counter method; conditions: Cancer cell lines; how it was run: as §2
[3] = read-out: LC50 (the source's name)

Compound: O=C1CN2N=C(c3ccccc3)SC2=N1
- inhibition of growth at 10 µM (NCI/ADR-RES): 17.9%
- GI50 [1]: 7.6 µM
- TGI [1]: 18.3 µM
- CC50 [1, 3]: 50.8 µM
- inhibition of growth at 10 µM (HCT-116): 42.6%
- inhibition of growth at 10 µM (SK-MEL-2): 14.1%
- inhibition of growth at 10 µM (OVCAR-8): 35.3%
- inhibition of growth at 10 µM (SR): 36.3%
- inhibition of growth at 10 µM (SF-295): 90.6%
- inhibition of growth at 10 µM (T47D): 33.2%
- GI50 (NSCLC): 9.7 µM
- TGI (NSCLC): 20.7 µM
- CC50 (NSCLC; [3]): 55.7 µM
- inhibition of growth at 10 µM (MOLT-4): 37.5%
- growth inhibition (GI) (CAKI-1): Active
- inhibition of growth at 10 µM (SNB-19): 23.2%
- inhibition of growth at 10 µM (NCI-H23): 21.6%
- inhibition of growth at 10 µM (MCF7): 46.4%
- growth inhibition (GI) (LOX IMVI): Active
- growth inhibition (GI) (Malme-3M): Active
- inhibition of growth at 10 µM (ACHN): 29.5%
- growth inhibition (GI) (IGROV-1): Active
- GI50 [2]: 8.7 µM
- TGI [2]: 18.8 µM
- CC50 [2, 3]: 51.3 µM
